Assay results from ChEMBL document CHEMBL4431316, “New 6-Aminoquinoxaline Derivatives with Neuroprotective Effect on Dopaminergic Neurons in Cellular and Animal Parkinson Disease Models” (J Med Chem, 2016).
Calls of active or inactive are those of the source. The calls are words filed in the database; no cut-off is given here.

Key:
[1] = Neuroprotective activity in Sprague-Dawley rat DA neuron death PD model assessed as survival of Th immunopositive cells at 50 uM after 10 days by immunofluorescence assay; format: functional; conditions: 240 h, read-out: Survival
How it was run: (§1)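 Midbrain cultures in which DA neurons die spontaneously and selectively through a mechanism involving immature astrocytes and calcium dyshomeostasis. Compounds were present for 10 days in vitro, screened at 50 µM (100 µM for one analog) and retested at 10 µM. dbcAMP 1 mM served as reference. Surviving TH+ neurons were counted and expressed as % of corresponding untreated control cultures.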

[2] = Neuroprotective activity in Sprague-Dawley rat DA neuron death PD model assessed as survival of Th immunopositive cells at 10 uM after 10 days by immunofluorescence assay relative to control; format: functional; conditions: 240 h, read-out: Survival; how it was run: as §1
[3] = system: Astrocyte; assay: Neuroprotective activity in Sprague-Dawley rat astrocytes assessed as effect on vimentin positive cell density and morphology at 10 uM by fluorescence microscopic method; format: functional, cell-based
How it was run: (§2)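 Midbrain cultures labelled for vimentin, a glial marker. Density and morphology of glial cells scored semi-quantitatively by fluorescence microscopy. Compounds tested at 10 and 50 µM, one at 100 µM; dbcAMP as reference.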

[4] = system: Astrocyte; assay: Neuroprotective activity in Sprague-Dawley rat astrocytes assessed as effect on vimentin positive cell density and morphology at 50 uM by fluorescence microscopic method; format: functional, cell-based; how it was run: as §2
[5] = system: Astrocyte; assay: Neuroprotective activity in Sprague-Dawley rat astrocytes assessed as [methyl-3H]thymidine incorporation at 10 to 50 uM after 8 days by liquid scintillation counting assay relative to control; format: functional
How it was run: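 Glial proliferation in midbrain cultures measured as [methyl-3H]-thymidine incorporation at 8 DIV, with test compound 10-50 µM. DbcAMP 1 mM as positive control. Expressed as % of control.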

[6] = species: Rattus norvegicus; assay: Neuroprotective activity in Sprague-Dawley rat DA neuron death PD model assessed as increase in [2,5,6-3H]DA uptake at 10 to 50 uM after 10 days by liquid scintillation counting spectrometric analysis; format: functional
How it was run: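 Midbrain cultures in which DA neurons die spontaneously and selectively. Treated with test compound (10-50 µM) or dbcAMP (1 mM, reference) up to 10 DIV. Tritium-labeled DA uptake quantified as a marker of DA cell function and differentiation. Uptake rate per TH+ neuron also derived. *P < 0.05 vs control.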

[7] = species: Rattus norvegicus; assay: Neuritogenic activity in Sprague-Dawley rat DA neuron death PD model assessed as development of neurite network in Th immunopositive cells at 10 to 50 uM after 10 days by microscopic analysis relative to control; format: functional, cell-based
How it was run: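 Midbrain cultures treated or not with test compound (10-50 µM) for 10 DIV, then immunostained for TH. Neuritic network of TH+ neurons examined microscopically against control neurons. DbcAMP 1 mM as reference protective molecule.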

[8] = species: Rattus norvegicus; assay: Neuroprotective activity in Sprague-Dawley rat DA neuron death PD model assessed as inhibition of calcium mobilization at 50 uM after 10 days in presence of RyR channel blocker dantrolene; format: functional
[9] = species: Rattus norvegicus; assay: Neuroprotective activity in Sprague-Dawley rat DA neuron death PD model assessed as inhibition of calcium mobilization at 50 uM after 10 days in presence of L-type voltage gated calcium channel blocker nifedipine; format: functional
[10] = species: Rattus norvegicus; assay: Neuroprotective activity in Sprague-Dawley rat DA neuron death PD model assessed as survival of Th immunopositive cells at 50 uM after 10 days in presence of anti-GDNF antibody by immunofluorescence assay; format: functional
[11] = species: Rattus norvegicus; assay: Neuroprotective activity in Sprague-Dawley rat DA neuron death PD model assessed as survival of Th immunopositive cells treated at 10 to 50 uM in presence of GDNF for 10 days followed by deprivation of GDNF for next 5 days by immunofluorescence assay; format: functional
How it was run: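 Midbrain cultures kept with GDNF (20 ng/ml) for 10 days, then deprived of GDNF from 11 to 15 DIV, with test compound 10-50 µM. TH+ neurons counted and compared with cultures kept on GDNF to 15 DIV. P < 0.05 vs GDNF-treated and vs GDNF-deprived cultures.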

[12] = species: Rattus norvegicus; assay: Antioxidant activity in Sprague-Dawley rat DA neuron assessed as reduction in ferrous iron-mediated neuron death at 5 uM; format: functional
How it was run: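 Midbrain cultures with DA cell death driven by a Fenton-type reaction, ferrous iron reacting with molecular oxygen in the medium (chronic oxidative stress). Test compound 1-10 µM; desferrioxamine 10 µM as positive control. Readout is DA neuron (TH+) survival. P < 0.05 vs control cultures.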

[13] = system: Mus musculus; assay: (§3) Neuroprotective activity against MPTP-induced C57BL/6 mouse SN DA neuron toxicity model assessed as survival of Th immunopositive cells at 25 mg/kg/day, po bid pretreated for 3 days followed by MPTP challenge and further administration of compound up to day 11 by immunohistochemical analysis (reference value: 61 +/- 5%); format: functional; conditions: C57BL/6, po
How it was run: (§4)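 C57BL/6 mice given sub-chronic MPTP treatment. Test agent given per os twice daily (2x25 or 2x50 mg/kg/day) for 11 days. TH+ neurons counted in one hemisphere per mouse. Expressed as % of vehicle-treated mice, mean ± SEM, n=9-12.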

[14] = system: Mus musculus; assay: as §3, with “50” for “25”, “relative to control” for “(reference value: 61 +/- 5%)”; format: functional; conditions: C57BL/6, po; how it was run: as §4
[15] = target: T1, Amine oxidase [flavin-containing] B (Rattus norvegicus, UniProt P19643); assay: Inhibition of rat mitochondrial MAO-B using DAB as substrate incubated for 30 mins by HPLC analysis
T1 sequence (P19643 whole entry): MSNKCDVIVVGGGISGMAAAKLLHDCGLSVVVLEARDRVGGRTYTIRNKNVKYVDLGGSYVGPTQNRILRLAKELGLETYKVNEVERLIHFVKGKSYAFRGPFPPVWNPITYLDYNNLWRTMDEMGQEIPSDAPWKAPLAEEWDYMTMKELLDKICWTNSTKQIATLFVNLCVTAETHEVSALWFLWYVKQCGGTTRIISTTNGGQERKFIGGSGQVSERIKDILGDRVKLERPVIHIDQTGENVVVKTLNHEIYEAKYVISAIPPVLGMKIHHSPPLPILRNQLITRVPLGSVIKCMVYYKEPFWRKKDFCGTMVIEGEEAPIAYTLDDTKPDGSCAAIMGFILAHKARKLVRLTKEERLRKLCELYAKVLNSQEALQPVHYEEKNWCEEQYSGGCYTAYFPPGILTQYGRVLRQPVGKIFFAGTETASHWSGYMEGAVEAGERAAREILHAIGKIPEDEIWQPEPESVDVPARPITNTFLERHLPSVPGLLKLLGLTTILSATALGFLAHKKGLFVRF

[16] = system: Mus musculus; assay: Neuroprotective activity against MPTP-induced C57BL/6 mouse DA neuron toxicity model assessed as restoration of striatal DA level at 25 mg/kg/day, po bid pretreated for 3 days followed by MPTP challenge and further administration of compound up to day 11 by HPLC method (reference value: 28 +/- 2%); format: functional
[17] = system: Mus musculus; assay: Neuroprotective activity against MPTP-induced C57BL/6 mouse DA neuron toxicity model assessed as restoration of striatal HVA level at 25 mg/kg/day, po bid pretreated for 3 days followed by MPTP challenge and further administration of compound up to day 11 by HPLC method (reference value: 53 +/- 3%); format: functional
[18] = system: Mus musculus; assay: Neuroprotective activity against MPTP-induced C57BL/6 mouse DA neuron toxicity model assessed as reduction of striatal DA turnover at 25 mg/kg/day, po bid pretreated for 3 days followed by MPTP challenge and further administration of compound up to day 11 by HPLC method; format: functional; parameters: scale not given: the % may be the effect or the level left
[19] = system: Mus musculus; assay: Neuroprotective activity against MPTP-induced C57BL/6 mouse DA neuron toxicity model assessed as restoration of striatal DA level at 50 mg/kg/day, po bid pretreated for 3 days followed by MPTP challenge and further administration of compound up to day 11 by HPLC method; format: functional, organism-based
[20] = system: Mus musculus; assay: Neuroprotective activity against MPTP-induced C57BL/6 mouse DA neuron toxicity model assessed as restoration of striatal HVA level at 50 mg/kg/day, po bid pretreated for 3 days followed by MPTP challenge and further administration of compound up to day 11 by HPLC method; format: functional, organism-based
[21] = system: Mus musculus; assay: Neuroprotective activity against MPTP-induced C57BL/6 mouse DA neuron toxicity model assessed as decrease in striatal DOPAC level at 50 mg/kg/day, po bid pretreated for 3 days followed by MPTP challenge and further administration of compound up to day 11 by HPLC method; format: functional, organism-based

Question: Which viability at 50 µM [1] does the source give for `Nc1ccc2ncc(-c3ccccc3)nc2c1` here?
Answer: 226%

Question: What about the viability at 10 µM [2] of the same compound?
Answer: 152%

Question: What about the Activity [3] of the same compound?
Answer: inactive

Question: And the Activity [4]?
Answer: inactive

Question: And the Activity [5]?
Answer: 93.8%

Question: And the Activity [6]?
Answer: Active

Question: What about the Activity [7] of the same compound?
Answer: Active

Question: And the inhibition [8]?
Answer: inactive

Question: What about the inhibition [9] of the same compound?
Answer: Active

Question: And the Activity [10]?
Answer: Active

Question: And the Activity [11]?
Answer: Active

Question: What about the Activity [12] of the same compound?
Answer: Active

Question: What about the survival at 25 mg/kg/day [13] of the same compound?
Answer: 78%

Question: And the survival at 50 mg/kg/day [14]?
Answer: 91%

Question: And the IC50 [15]?
Answer: 513 µM

Question: And the Activity [16]?
Answer: 39%

Question: What about the Activity [17] of the same compound?
Answer: 64%

Question: And the Activity [18]?
Answer: 36%

Question: What about the Activity [19] of the same compound?
Answer: Active

Question: And the Activity [20]?
Answer: Active

Question: What about the Activity [21] of the same compound?
Answer: Active
